Experimental data published in PMC6734327 (Heliyon, 2019).

Columns and labels:
[1] = system: MCF-7 (human breast adenocarcinoma); test: Cytotoxic assay, alamar blue, MCF-7; format: cell-based; settings: MCF7, 72 h, read-out: IC50 MCF-7
Procedure, shortened: (§1)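 Cells from ATCC, mycoplasma-negative, grown in RPMI 1640 with 10% FBS at 37 °C and 5% CO2. Seeded at 0.7 × 10^5 cells/mL (adherent) or 0.3 × 10^6 cells/mL (suspension), then pre-incubated for 24 h. Test compound in DMSO added for 72 h; doxorubicin was the positive control and DMSO the vehicle control. Resazurin stock (0.312 mg/mL) added 4 h before the end. Absorbance read at 570/595 nm. IC50 taken from non-linear regression of % inhibition versus log concentration.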

[2] = system: HepG2 (human hepatocellular carcinoma); test: Cytotoxic assay, alamar blue, HepG2; format: cell-based; settings: HepG2, 72 h, read-out: IC50 HepG2
Procedure, shortened: as §1

[3] = system: MRC-5 (human lung fibroblast); test: Cytotoxic assay, alamar blue, non-cancer MRC-5; format: cell-based; settings: MRC5, 72 h, read-out: IC50 MRC-5
Procedure, shortened: as §1

[4] = system: prostate cancer (PC-3); settings: read-out: IC50 PC-3; cited from earlier work
[5] = system: breast cancer (MCF7); settings: read-out: IC50 MCF7; cited from earlier work
[6] = system: lung cancer (SK-LU-1); settings: read-out: IC50 SK-LU-1; cited from earlier work

SMILES	IC50 [1] [µM]	IC50 [2] [µM]	IC50 [3] [µM]	IC50 [4] [µM]	IC50 [5] [µM]	IC50 [6] [µM]
C[C@]12CC[C@@H]3c4ccc(O)cc4CC[C@H]3[C@@H]1CC[C@@]2(O)c1cn(CC(=O)c2ccccc2)nn1 [3a, 2-(4-((8R,9S,13S,14S,17S)-3,17-dihydroxy-13-methyl-7,8,9,11,12,13,14,15,16,17-decahydro-6H-cyclopenta[a]phenanthren-17-yl)-1H-1,2,3-triazol-1-yl)-1-phenylethan-1-one]	> 54.6	29.7	> 54.6			
C[C@]12CC[C@H](O)CC1=CC[C@@H]1[C@@H]2CC[C@]2(C)C(C(=O)Cn3cncn3)=CC[C@@H]12 [3β-hydroxy-21-(1H-1,2,4-triazol-1-yl)pregna-5,16-dien-20-one]				17	360	230
COc1cccc2c1C(=O)c1c(O)c3c(c(O)c1C2=O)C[C@@](O)(C(=O)CO)C[C@@H]3O[C@H]1C[C@H](N)[C@H](O)[C@H](C)O1 [Doxorubicin]			2.4			
